These results are taken from ChEMBL document CHEMBL1152300, “Ligand specificity of constitutive androstane receptor as probed by induced-fit docking and mutagenesis” (J Med Chem, 2008).

Data set [1] has as its target T1, Nuclear receptor subfamily 1 group I member 3 (Mus musculus, UniProt O35627).
T1 sequence (O35627 whole entry): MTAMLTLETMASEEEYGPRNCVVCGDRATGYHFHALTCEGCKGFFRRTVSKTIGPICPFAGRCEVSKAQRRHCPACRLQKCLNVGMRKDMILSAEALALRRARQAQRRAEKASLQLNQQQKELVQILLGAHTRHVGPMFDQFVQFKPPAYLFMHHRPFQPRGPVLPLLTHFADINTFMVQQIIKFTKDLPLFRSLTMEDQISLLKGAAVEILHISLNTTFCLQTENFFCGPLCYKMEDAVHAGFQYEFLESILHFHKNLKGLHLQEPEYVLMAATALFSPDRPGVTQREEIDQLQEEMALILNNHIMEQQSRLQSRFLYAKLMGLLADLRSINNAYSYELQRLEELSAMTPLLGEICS
In words: Activation of wild type mouse CAR expressed in HEK293 cells at 10 uM by mammalian one-hybrid assay. Conditions: hek293, 10 µM.

Data set [2] addresses T2, Nuclear receptor subfamily 1 group I member 3 (Mus musculus, UniProt O35627, H213A). In words: Enhancement of nuclear co-repressor receptor binding to mouse CAR H213A mutant […] at 10 uM by yeast two-hybrid assay. It is filed as cell-based. The essentials:
(§1)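 Yeast two-hybrid: yeast expressing wild-type or mutant mouse CAR LBD plus SRC-1 or NCoR, selected on SD medium lacking Leu and Trp. Pooled colonies treated with DMSO or test chemical for 3.5 h. β-Galactosidase normalized to cell density. SRC-1 reference: wild-type + DMSO = 100. NCoR reference: 10 µM androstenol = 100. Mean ± SD, two independent determinations, each in triplicate.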

The target in data set [3] is T3, Nuclear receptor subfamily 1 group I member 3 (Mus musculus, UniProt O35627, T350A). In words: Decrease in mouse CAR T350A mutant activation expressed in HEK293 cells at 1 uM by mammalian one-hybrid assay. It is filed as cell-based. The settings on record: read-out: Activity. A digest of the protocol:
(§2)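 GAL4 DBD fused to mouse CAR LBD (residues 118-358), wild type or point mutant, cotransfected with UASx4-tk-luc reporter and pCMVβ into HEK293 cells. Cells cultured with DMSO (0.1% v/v) or compound (final 1, 2 or 10 µM). Lysed 24 h post-transfection. Luciferase normalized to β-galactosidase, expressed relative to empty GAL4 vector (=1.0). Mean ± SD, three independent experiments.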

Data set [4] concerns the target T2, Nuclear receptor subfamily 1 group I member 3. In words: Effect on nuclear co-repressor receptor binding to mouse CAR H213A mutant […] at 1 uM by yeast two-hybrid assay. The format is cell-based. The settings on record: read-out: Activity. The essentials: (§3)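 Yeast expressing wild-type or mutant mouse CAR LBD plus NCoR, selected on SD plates lacking leucine and tryptophan. Pooled colonies treated with DMSO or compound for 3.5 h. β-Galactosidase activity normalized to cell density. Reference is 10 µM androstenol (=100). Mean ± SD of two independent determinations, each in triplicate.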

Data set [5] deals with T4, Nuclear receptor subfamily 1 group I member 3 (Mus musculus, UniProt O35627, L212A). In words: Effect on steroid receptor co-activator 1 binding to mouse CAR L212A mutant […] at 1 uM by yeast two-hybrid assay. The format is cell-based. The settings on record: read-out: Activity. A digest of the protocol: (§4)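 Yeast expressing wild-type or mutant mouse CAR LBD plus SRC-1, selected on SD plates lacking leucine and tryptophan. Pooled colonies treated with DMSO or compound for 3.5 h. β-Galactosidase activity normalized to cell density. Reference is wild-type CAR + SRC-1 with DMSO (=100). Mean ± SD of two independent determinations, each in triplicate.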
T4 sequence (O35627 whole entry L212A, the tested form may be a part): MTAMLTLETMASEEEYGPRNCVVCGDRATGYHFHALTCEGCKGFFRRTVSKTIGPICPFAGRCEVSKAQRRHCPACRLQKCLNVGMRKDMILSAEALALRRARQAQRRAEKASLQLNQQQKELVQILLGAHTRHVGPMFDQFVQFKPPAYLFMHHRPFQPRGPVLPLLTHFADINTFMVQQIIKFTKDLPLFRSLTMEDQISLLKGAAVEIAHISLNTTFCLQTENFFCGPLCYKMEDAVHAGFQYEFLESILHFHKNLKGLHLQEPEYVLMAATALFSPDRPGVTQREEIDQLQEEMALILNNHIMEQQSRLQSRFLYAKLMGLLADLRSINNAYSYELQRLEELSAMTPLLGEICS

For data set [6], the target named is T5, Nuclear receptor subfamily 1 group I member 3 (Mus musculus, UniProt O35627, F171A). In words: Effect on steroid receptor co-activator 1 binding to mouse CAR F171A mutant […] at 1 uM by yeast two-hybrid assay. The format is cell-based. The settings on record: read-out: Activity. The essentials: as §4
T5 sequence (O35627 whole entry F171A): as the sequence (O35627 whole entry L212A, the tested form may be a part) above, with F171A, A212L counted along it
The target of data set [7] is Nuclear receptor subfamily 1 group I member 3 (Mus musculus, UniProt O35627, Y336A). In words: Decrease in steroid receptor coactivator 1 binding to mouse CAR Y336A mutant […] at 1 uM by yeast two-hybrid assay. The format is cell-based. The settings on record: read-out: Activity. The essentials:
as §4

Data set [8] concerns the target T5, Nuclear receptor subfamily 1 group I member 3. In words: Effect on nuclear co-repressor receptor binding to mouse CAR F171A mutant […] at 1 uM by yeast two-hybrid assay. It is filed as cell-based. The essentials: as §3
The target in data set [9] is T6, Nuclear receptor subfamily 1 group I member 3 (Mus musculus, UniProt O35627, S251L). In words: Effect on nuclear co-repressor receptor binding to mouse CAR S251L mutant […] at 1 uM by yeast two-hybrid assay. It is filed as cell-based. Conditions: read-out: Activity. A digest of the protocol:
as §3

The target in data set [10] is T7, Nuclear receptor subfamily 1 group I member 3 (Mus musculus, UniProt O35627, T350M). In words: Effect on nuclear co-repressor receptor binding to mouse CAR T350M mutant […] at 1 uM by yeast two-hybrid assay. It is filed as cell-based. Conditions: read-out: Activity. A digest of the protocol: as §3
T7 sequence (O35627 whole entry T350M): as the sequence (O35627 whole entry L212A, the tested form may be a part) above, with A212L, T350M counted along it
The target of data set [11] is Nuclear receptor subfamily 1 group I member 3 (Mus musculus, UniProt O35627, I252L). In words: Effect on nuclear co-repressor receptor binding to mouse CAR I252L mutant […] at 1 uM by yeast two-hybrid assay. It is filed as cell-based. Conditions: read-out: Activity. The essentials:
as §3

The target in data set [12] is T1, Nuclear receptor subfamily 1 group I member 3. In words: Increase in nuclear co-repressor receptor binding to wild type mouse CAR expressed in HEK293 cells at 10 uM by yeast two-hybrid assay. The settings on record: hek293, 10 µM.
For data set [13], the target named is T4, Nuclear receptor subfamily 1 group I member 3. In words: Decrease in mouse CAR L212A mutant activation expressed in HEK293 cells at 10 uM by mammalian one-hybrid assay. It is filed as cell-based. Conditions: read-out: Activity. The essentials: as §2
Data set [14] addresses T3, Nuclear receptor subfamily 1 group I member 3. In words: Decrease in nuclear co-repressor receptor binding to mouse CAR T350A mutant […] at 2 uM by yeast two-hybrid assay. The format is cell-based. Conditions: read-out: Activity. A digest of the protocol: as §1
Data set [15] has as its target T8, Nuclear receptor subfamily 1 group I member 3 (Mus musculus, UniProt O35627, N175A). In words: Enhancement of steroid receptor co-activator 1 binding to mouse CAR N175A mutant […] at 2 uM by yeast two-hybrid assay. The format is cell-based. A digest of the protocol:
as §1

In data set [16] the target is T7, Nuclear receptor subfamily 1 group I member 3. In words: Activation of mouse CAR T350M mutant expressed in HEK293 cells at 2 uM by mammalian one-hybrid assay. The format is cell-based. Conditions: hek293, 2 µM. The essentials:
(§5)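 GAL4-DBD fused to mouse CAR LBD (residues 118-358), wild-type or point mutant, cotransfected with UASx4-tk-luc reporter and pCMVβ into HEK293 cells. Cells were exposed to final 1 µM, 2 µM or 10 µM test chemical, or 0.1% v/v DMSO, for 24 h after transfection. Luciferase was normalized to β-galactosidase and set against empty GAL4 vector (=1.0). Mean ± standard deviation, three independent experiments.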

Data set [17] has as its target T5, Nuclear receptor subfamily 1 group I member 3. In words: Activation of mouse CAR F171A mutant expressed in HEK293 cells at 2 uM by mammalian one-hybrid assay. It is filed as cell-based. The settings on record: hek293, 2 µM. The essentials:
as §5

Data set [18] concerns the target T8, Nuclear receptor subfamily 1 group I member 3. In words: Decrease in mouse CAR N175A mutant activation expressed in HEK293 cells at 2 uM by mammalian one-hybrid assay. Conditions: read-out: Activity. The format is cell-based. The essentials:
as §5

Data set [19] addresses T6, Nuclear receptor subfamily 1 group I member 3. In words: Decrease in nuclear co-repressor receptor binding to mouse CAR S251L mutant […] at 2 uM by yeast two-hybrid assay. The format is cell-based. More on the design: scale not given: the % may be the effect or the level left. The essentials: as §1
In data set [20] the target is Nuclear receptor subfamily 1 group I member 3 (Mus musculus, UniProt O35627, F171L). In words: Effect on steroid receptor co-activator 1 binding to mouse CAR F171L mutant […] at 2 uM by yeast two-hybrid assay. It is filed as cell-based. Conditions: read-out: Activity. The essentials:
as §1

T8 sequence (O35627 whole entry N175A): as the sequence (O35627 whole entry L212A, the tested form may be a part) above, with N175A, A212L counted along it
T2 sequence (O35627 whole entry H213A, the tested form may be a part): as the sequence (O35627 whole entry L212A, the tested form may be a part) above, with A212L, H213A counted along it
T3 sequence (O35627 whole entry T350A, the tested form may be a part): as the sequence (O35627 whole entry L212A, the tested form may be a part) above, with A212L, T350A counted along it
T6 sequence (O35627 whole entry S251L): as the sequence (O35627 whole entry L212A, the tested form may be a part) above, with A212L, S251L counted along it
Sequence of Nuclear receptor subfamily 1 group I member 3 (Mus musculus, UniProt O35627, F171L) (O35627 whole entry F171L): as the sequence (O35627 whole entry L212A, the tested form may be a part) above, with F171L, A212L counted along it
Sequence of Nuclear receptor subfamily 1 group I member 3 (Mus musculus, UniProt O35627, Y336A) (O35627 whole entry Y336A): as the sequence (O35627 whole entry L212A, the tested form may be a part) above, with A212L, Y336A counted along it
Sequence of Nuclear receptor subfamily 1 group I member 3 (Mus musculus, UniProt O35627, I252L) (O35627 whole entry I252L): as the sequence (O35627 whole entry L212A, the tested form may be a part) above, with A212L, I252L counted along it

With `COc1ccc(C(=O)CCCc2ccccc2)cc1`, the Activity in data set [1] is on record as 40%; in data set [2] it was “>= 50%”.

Consider `Clc1cnc(Oc2ccc(Oc3ncc(Cl)cc3Cl)cc2)c(Cl)c1`, for which the inhibition at 1 µM in [3] is less than 50%; in data set [7] it was no less than 50%. Besides, the activity at 1 µM in data set [4], in data set [5], in data set [6], in data set [9], in data set [10] and in [11] was less than 50% each time. Further, in data set [8], the Activity was less than 50%.

In data set [12], `C[C@]12CC[C@@H](O)C[C@@H]1CC[C@@H]1[C@@H]2CC[C@]2(C)C=CC[C@@H]12` [ANDROSTENOL] registered an FC of 49. The inhibition at 10 µM in [13] stood at 50%.

For the compound `Clc1ccccc1C(c1ccccc1)(c1ccccc1)n1ccnc1` [CLOTRIMAZOLE], the inhibition at 2 µM in [14] was no less than 50%; in data set [18], 50%. Also, the Activity entry in [15] is “>= 50%”; in data set [16] it was greater than 100%; in data set [17], greater than 100%; in data set [19], “>= 50%”. In addition, the activity at 2 µM in data set [20] was no less than 50%.
